# Myeloid diff MLP: myeloid differentiation induction. ER-HoxA9 myeloid progenitors, lysozyme-GFP differentiation, flow cytometry. calls only at 10 µM. actives 1% (n = 360,000);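 active means normalized GFP-positive differentiation at or above the plate's own cutoff, the solvent-only control mean plus 3 SD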;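 further: cells exposed to compound for four days before flow analysis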
# NR2E3 ag-1: human photoreceptor-specific nuclear receptor agonism. Q9Y5X4. CHO-S Gal4-NCOR/VP16-NR2E3 two-hybrid, luciferase. inhibition of corepressor binding, % at 3.98 µM. actives 0.35% (n = 360,000);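 active means inhibition above the mean of all tested compounds plus 3 SD, cut at about 70% in these data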;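 further: 0% = DMSO with NR2E3 transfected cells and 100% = cells lacking NR2E3 construct; higher means lower luciferase signal from less NR2E3 corepressor binding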
# Target sequence (Q9Y5X4 whole entry, looked up, the tested form may be a part): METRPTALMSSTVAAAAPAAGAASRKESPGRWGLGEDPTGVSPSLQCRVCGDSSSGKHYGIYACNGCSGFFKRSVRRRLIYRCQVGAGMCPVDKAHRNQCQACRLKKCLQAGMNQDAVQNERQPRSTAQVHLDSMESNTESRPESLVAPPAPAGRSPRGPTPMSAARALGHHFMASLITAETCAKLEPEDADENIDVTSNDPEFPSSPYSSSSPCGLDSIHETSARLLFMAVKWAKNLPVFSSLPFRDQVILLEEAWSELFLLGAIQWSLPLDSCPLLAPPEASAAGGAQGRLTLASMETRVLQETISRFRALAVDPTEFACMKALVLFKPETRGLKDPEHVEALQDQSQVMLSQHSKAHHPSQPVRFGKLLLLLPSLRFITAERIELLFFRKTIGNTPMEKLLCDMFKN
# T cell modulator: modulates CD8 T cell binding to vesicles; 2C CD8+ T cell-vesicle binding, flow cytometry; hits give low values; AID 2052; response (vesicle binding), % at 7 µM; actives 0.068% (n = 330,000);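 active means response, share of CD8 T cells binding vesicles, and their 90th percentile fluorescence all below set limits, cut at about 80% in these data, passing the limit was not always enough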;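 further: values below 100% mean blocked vesicle binding to the CD8+ T cells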
#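 Benchmarks: naked versus QL9-loaded vesicles / Assay system: purified 2C TCR transgenic mouse naive CD8+ T cells / Technique: high-throughput flow cytometry with anti-B7-1 and anti-CD8 staining / Timing: Cell–vesicle co-incubation 1.5 h at 37 °C, staining 20 min on ice / Read-out: percent CD8+ FL2 mean versus row control / Probe or stimulus: QL9-loaded Drosophila micro-vesicles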
# NR2E3 ag-2: activates human photoreceptor nuclear receptor NR2E3; AID 2300; GST-NR2E3/biotin-RetCOR TR-FRET, 1536-well; Q9Y5X4; actives 0.12% (n = 320,000); inhibition of corepressor binding, % at 4.78 µM;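 active means percent inhibition above the cutoff of mean plus 3 SD of all tested compounds, set per screening campaign, cut at about 20% in these data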;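 further: 0% = DMSO wells and 100% = biotin wells as full block of FRET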
#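 System: GST-tagged NR2E3 plus biotinylated RetCOR corepressor; Amount: 1.35 nM GST-tagged NR2E3 final; Dosing: single nominal compound dose of 4.8 µM; Schedule: 5 h incubation at 4 °C; Technique: TR-FRET with europium anti-GST and streptavidin-D2, 340 nm excitation; Controls: biotin wells as high control, 0.6% DMSO wells as low control.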
# FXN GAA850 act: activators of GAA850 frataxin (FXN) promoter; HEK293 lucGAA850 FXN promoter luciferase reporter, 24 h; percent of 10 µM SAHA response; activation, % at 6 µM; actives 0.56% (n = 360,000); AID 540364;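 active means activation above the average of all compounds screened plus 3 SD, cutoff fixed separately per campaign, cut at about 7.5% in these data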;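 further: 0% = DMSO wells and 100% = 10 µM SAHA wells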
# * hit, by the source's call; i = inactive; / = no result shown; + = active, no number. In the library only some 2% were active in any assay of this set; here they are far more common.
SMILES,Myeloid diff MLP,NR2E3 ag-1,T cell modulator,NR2E3 ag-2,FXN GAA850 act
COc1cc(/C=N/NC(=O)c2ccc(NS(=O)(=O)c3cccs3)cc2)cc(OC)c1O,i,23,80*,2,-1
Cc1cc(SCC(=O)Nc2cccc(S(=O)(=O)NC3=NCCCCC3)c2)c(C)cc1Br,+,-15,118,-1,-3
Cc1ccc(C(=O)COC(=O)c2ccc(Cl)c(N)c2)s1,i,-3,204,0,3
Fc1ccc2nncc(SCc3ccccc3Cl)c2c1,i,-43,/,/,-1
O=C(c1ccco1)N1CCN(S(=O)(=O)c2ccc(Br)cc2)CC1,i,-10,114,-1,0
CCOc1ccc(NC(=S)N(CCc2c(C)[nH]c3ccc(C)cc23)Cc2ccncc2)cc1,+,1,291,1,-1
COc1cc(/C=C(\C#N)c2nc(-c3cc4ccccc4oc3=O)cs2)ccc1O,+,19,398,-2,1
COc1cc(NS(=O)(=O)c2ccc(NC(=S)NC(=O)c3ccc(F)cc3)cc2)nc(OC)n1,i,-40,308,-2,0
COc1ccc(F)cc1C(=O)C1CCCN(C(=O)C2=C(C)OCCO2)C1 (stereo not given),+,-29,191,4,0
C=CCn1c(SCc2ccc(F)cc2)nc2c1c(=O)[nH]c(=O)n2C,i,16,196,0,23*
COc1ccc(-c2nn(-c3ccccc3)cc2/C=C2/SC(=S)N(Cc3ccco3)C2=O)c(C)c1,i,-1,429,1,-1
Cc1cccc(S(=O)(=O)c2c(N)n(Cc3ccco3)c3nc4ccccc4nc23)c1,+,32,262,-1,1
COc1ccc(N)cc1-n1c(C)ccc1C,+,7,397,-2,3
COc1ccc(Cn2cc3c(-c4ccc(F)cc4)nnc-3c3cc(OC)c(OC)cc32)cc1,+,18,823,4,1
CCCN1C(=O)/C(=C2/C=Cc3ccccc3N2CC)SC1=S,+,-26,57,3,-1
Cc1cccc(OCC(=O)N(Cc2ccco2)C2CCS(=O)(=O)C2)c1C (stereo not given),i,-7,445,2,-1
COc1ccc([C@@H]2CC=C(C(=O)O)[C@H](c3ccc(F)cc3)N2S(=O)(=O)c2ccccc2C)cc1,i,-32,309,3,1
O=C(Nc1ccc(Cl)cc1)Nc1ccc2c(c1)N1CCN=C1S2,+,-5,309,2,4
CCOC(=O)N1CCC(NC(=O)CSCc2cnn(-c3ccccc3)c2-n2cccc2)CC1,i,1,146,1,8.3*
Cc1cc(NC(=O)CS(=O)(=O)c2cn(Cc3ccccc3Cl)c3ccccc23)no1,+,30,405,2,-2
O=C(NCCCN1CCOCC1)c1ccc(Sc2ccccc2Cl)c([N+](=O)[O-])c1,i,5,114,3,4
Cc1ccc2oc(-c3ccc(NC(=O)c4ccncc4)cc3O)nc2c1,+,-89,172,2,5
CC1=C(C(=O)N(C)C)CC(CC(=O)NCCc2ccccn2)C(=O)N1Cc1ccc(C(C)(C)C)cc1 (stereo not given),i,-30,/,/,1
NNC(=O)COc1ccc(F)cc1,i,4,482,1,1
O=C(CCc1nc2ccccc2c(=O)[nH]1)Nc1cc(Cl)ccc1N1CCCCC1,+,-6,498,2,1
SMILES,Myeloid diff MLP,NR2E3 ag-1,T cell modulator,NR2E3 ag-2,FXN GAA850 act
O=C(O)CSc1nnc(-c2ccc(Cl)cc2Cl)n1Cc1ccccc1,i,-5,381,0,0
O=C(NCc1ccco1)c1cccc2c1C(=O)c1ccc(N3CCC(N4CCCCC4)CC3)cc1S2(=O)=O,i,-27,/,/,0
O=C(c1ccc(C(=O)N2CCCc3ccccc32)s1)N1CCCc2ccccc21,i,-3,491,2,1
Cc1sc2nc(CSc3nnnn3-c3ccc(Cl)cc3)[nH]c(=O)c2c1C,+,-14,290,-4,1
O=c1cnnc(Nc2cccc(F)c2)[nH]1,+,-24,281,6,1
O=S(=O)(Nc1ccc(-n2cnnn2)cc1)c1ccc(Cl)s1,i,-29,155,/,0
O=S(=O)(Nc1cc(Sc2ncn[nH]2)c(O)c2ccccc12)c1ccccc1,i,103*,/,/,-15
CC(=O)/C=C\c1ccccc1OC(=O)c1cc2ccccc2oc1=O,i,-12,210,2,4

# Source: PubChem (several laboratories)
